The list is not random: actives were taken first. Their share in the collection is about 2.9%.
SENP8 block-1 = human SENP8 protease inhibitors, primary screen, biochemical, fluorescence, Nedd8 protein substrate, uHTS. inhibition, % at 20 µM. actives 0.64% (n = 360,000). Sentrin-specific protease 8 (Homo sapiens), Q96LD8. recombinant SENP8. AID 602440, 2012; in the data active means inhibition mostly above about 40%, no sharp cut-off; inactive means mostly below about 27%
Target sequence (Q96LD8 whole entry, looked up): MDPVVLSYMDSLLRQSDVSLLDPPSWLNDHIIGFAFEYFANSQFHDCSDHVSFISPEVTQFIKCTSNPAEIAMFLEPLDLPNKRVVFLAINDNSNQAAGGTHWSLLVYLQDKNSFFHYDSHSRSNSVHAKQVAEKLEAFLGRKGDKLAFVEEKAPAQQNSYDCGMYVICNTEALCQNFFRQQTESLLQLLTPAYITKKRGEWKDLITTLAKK
SENP8 block-2 = SENP8 protease inhibitors, primary screen, biochemical, luminescence. actives 1.2% (n = 330,000). purified SENP8, Z-RLRGG-aminoluciferin cleavage. Sentrin-specific protease 8 (Homo sapiens), Q96LD8. inhibition, % at 10 µM; in the data active means inhibition above about 50%
SENP6 block = SENP6 protease inhibitors, primary screen, biochemical, luminescence, uHTS; actives 1.8% (n = 330,000); inhibition, % at 10 µM; Recombinant SENP6 catalytic domain, aminoluciferin luminescence; Sentrin-specific protease 6 (Homo sapiens), Q9GZR1;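 active means inhibition above about 50% at the single tested dose, limit read from the data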;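 further: plate controls were DMSO wells with enzyme for no effect and DMSO wells lacking enzyme for full effect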
SENP1 inh = human SENP1 catalytic domain inhibitors, primary screen, biochemical, FRET, uHTS. AID 624204, 2012. actives 0.21% (n = 360,000). recombinant SENP1 catalytic domain, CyPet-SUMO1-YPet FRET cleavage. Sentrin-specific protease 1 (Homo sapiens), Q9P0U3. inhibition, % at 10 µM;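 active means inhibition at least 30% at 10 µM, raw YFP signal under a set limit, fluorescence ratio 0.5 to 1.5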;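 further: 0% = enzyme with DMSO and 100% = no enzyme wells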
Target sequence (Q9P0U3 419-644 limits assumed): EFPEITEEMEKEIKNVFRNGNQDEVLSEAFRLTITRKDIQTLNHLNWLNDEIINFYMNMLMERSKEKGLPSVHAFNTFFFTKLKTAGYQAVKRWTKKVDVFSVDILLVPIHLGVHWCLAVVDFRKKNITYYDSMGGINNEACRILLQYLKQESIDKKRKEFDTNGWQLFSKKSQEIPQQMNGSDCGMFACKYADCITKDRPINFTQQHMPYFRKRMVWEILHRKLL
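Controls: no-enzyme wells low, DMSO-plus-enzyme wells high control. Test system: human recombinant His6-tagged SENP1 catalytic domain enzyme. Reagent: SFCypet-SUMO1-SFYpet FRET protein substrate, 25 nM final. Doses: one dose per compound, 10 µM, 0.5% DMSO. Detection: FRET, CFP and YFP emission. Timing: 50 min reaction at room temperature.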
SENP7 block = SENP7 protease inhibitors, primary screen, biochemical, luminescence, uHTS. inhibition, % at 5 µM. recombinant SENP7, Z-RLRGG-aminoluciferin luminescence, 40 min. actives 1.5% (n = 330,000);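 active means inhibition above about 50% at the single test dose, limit read from the data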;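 further: plate controls were DMSO with enzyme for no effect and no enzyme buffer wells for full effect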
HSP90 inh = HSP90 inhibitors, primary screen, cell lysate, luminescence; Heat shock protein HSP 90 (rabbit reticulocyte lysate; luciferase refolding); Rabbit reticulocyte lysate, luciferase refolding luminescence, 3 h; inhibition, % at 5.6 µM; AID 1789, 2009; actives 0.91% (n = 290,000);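 active means inhibition above the screen-wide mean plus 3 SD, computed separately per campaign, cut at about 16% in these data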;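 further: 0% = DMSO wells and 100% = 60 µM geldanamycin wells; inhibitors lower the luminescence because luciferase stays unfolded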
SENP8 confirm = SENP8 protease inhibitors, retest, confirmation, biochemical, luminescence, single concentration. Recombinant SENP8, Z-RLRGG-aminoluciferin luminescence, 60 min. actives 40% (n = 6,200). shares compounds with SENP7 block. inhibition, % at 12.5 µM. AID 488912, 2010;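 active means mean inhibition across replicates above about 50%, limit read from the data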
SENP6 conf = SENP6 protease inhibitors, confirmation, biochemical, luminescence, single concentration. AID 488915, 2010. shares compounds with SENP7 block. inhibition, % at 12.5 µM. recombinant SENP6, Z-RLRGG-aminoluciferin luminescence. actives 58% (n = 6,200)
SENP7 conf = SENP7 protease inhibitors, retest, confirmation, biochemical, luminescence, single concentration; shares compounds with SENP7 block; recombinant SENP7, Z-RLRGG-aminoluciferin luminescence, 40 min; inhibition, % at 12.5 µM; actives 69% (n = 6,200)
Casp3 SENP sel = caspase-3 protease inhibitors, confirmation, selectivity assay for SENP inhibitor project, biochemical, single concentration; shares compounds with SENP7 block; inhibition, % at 12.5 µM; purified caspase-3, Z-DEVD-aminoluciferin luminescence, 60 min; AID 488918, 2010; actives 60% (n = 6,200);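 active means mean inhibition above about 50%, limit read from the data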;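 further: plate controls were enzyme with DMSO for no effect and wells without caspase-3 for full effect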
Target sequence (P42574 28-227 limits assumed): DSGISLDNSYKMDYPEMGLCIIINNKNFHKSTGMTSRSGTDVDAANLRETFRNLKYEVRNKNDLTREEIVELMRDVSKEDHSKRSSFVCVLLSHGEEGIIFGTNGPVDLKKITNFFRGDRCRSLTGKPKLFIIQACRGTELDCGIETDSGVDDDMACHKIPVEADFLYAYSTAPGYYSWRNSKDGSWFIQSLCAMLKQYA
Luc interf = counter-screen for SENP inhibitors: luminescence interference; shares compounds with SENP7 block; Pre-incubated SENP8/Z-RLRGG-aminoluciferin, luciferase luminescence interference; inhibition, % at 12.5 µM; actives 39% (n = 6,200); AID 488919;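 active means mean inhibition above about 50% when retested at one dose, limit read from the data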;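 further: plate controls were DMSO wells with completed reaction for no effect and substrate without enzyme for full effect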
* hit, by the source's call; i = inactive; · = no result shown.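 How the source made its calls, unless noted: active means mean inhibition above about 50% in the one-dose retest (limit read from the data); inactive means the rest.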

SMILES | SENP8 block-1 | SENP8 block-2 | SENP6 block | SENP1 inh | SENP7 block | HSP90 inh | SENP8 confirm | SENP6 conf | SENP7 conf | Casp3 SENP sel | Luc interf
CC(=O)NC1=C(N(C)C2CCS(=O)(=O)C2)C(=O)c2ccccc2C1=O (stereo not drawn) | 66* | 28 | 67* | -3 | 25 | 0 | 45 | 74* | 42 | 4 | -3
CCOC(=O)c1sc(=NC(=O)c2cccc(OC)c2)n(C)c1C | -280 | -4 | -13 | 0 | 33 | 3 | · | · | · | · | ·
O=C(O)c1cccc(-c2ccc(/C=N/NC(=O)c3cccnc3)o2)c1 | -272 | 15 | 11 | -6 | 2 | 5 | · | · | · | · | ·
O=C(O)C1OCC2(CO1)COC(C(=O)O)OC2 (stereo not drawn) | 2 | · | · | 1 | · | · | · | · | · | · | ·
COc1ccccc1CNC(=O)c1c(N)n(CCCN2CCOCC2)c2nc3ccccc3nc12 | -291 | · | · | -22 | · | 3 | · | · | · | · | ·
O=C(NCc1ccccc1)c1cccc(COc2cc(Cl)ccc2Cl)c1 | 12 | 8 | 17 | 0 | -5 | 7 | · | · | · | · | ·
COc1ccc(Cl)cc1Nc1nnc(-c2ccncc2)s1 | -292 | 51* | 76* | -5 | 95* | 5 | -14 | 9 | -4 | 1 | -6
O/N=C1\CC/C(=N\O)c2nn(-c3ccccc3Cl)nc21 | 9 | 3 | -9 | 1 | 4 | 2 | · | · | · | · | ·
COc1ccc(-n2nc3ccc(NS(C)(=O)=O)cc3n2)cc1Cl | i | 51* | 72* | -15 | 74* | -6 | -7 | 39 | 75* | 55* | -2
CC1CCCN(CCCNC(=O)c2nn(C)c3c2CSc2ccccc2-3)C1 (stereo not drawn) | 16 | 1 | -2 | 1 | -17 | 1 | · | · | · | · | ·
COc1ccc(C(=O)OCC(=O)NCc2ccc3c(c2)OCO3)cc1S(=O)(=O)N1CCOCC1 | 8 | 5 | 7 | -1 | 10 | · | · | · | · | · | ·
C=C(C)Cn1c(N2CCC(Cc3ccccc3)CC2)nc2c1c(=O)[nH]c(=O)n2C | 19 | 81* | 98* | 1 | 4 | 3 | 23 | 21 | 1 | 6 | 0
COc1cccc(CNC(=O)C2CCCN(C(=O)c3ccc(Cl)cc3)C2)c1 (stereo not drawn) | 15 | -3 | -4 | 0 | 5 | · | · | · | · | · | ·
COc1ccccc1C(=O)O/N=C(\N)c1ccccc1Cl | 8 | 12 | 6 | 1 | 2 | -7 | · | · | · | · | ·
COc1cc(C2C(C(=O)c3cc4ccccc4o3)=C(O)C(=O)N2CCN2CCOCC2)ccc1OCCC(C)C (stereo not drawn) | -28 | -24 | 22 | -19 | 6 | 0 | · | · | · | · | ·
Cc1ccccc1NC(=O)Cc1nc(COC(=O)c2cccc([N+](=O)[O-])c2)cs1 | 3 | 1 | -7 | 0 | 9 | 2 | · | · | · | · | ·
O=C1CSC(=S)N1/N=C/c1cc(Br)ccc1O | · | · | · | · | · | -2 | · | · | · | · | ·
O=c1c(-c2ccc(F)cc2)coc2cc(O)ccc12 | -236 | 82* | 86* | -2 | -17 | 1 | 90* | 90* | 99* | 94* | 90*
O=C(Nc1ccccc1C(=O)O)c1ccc(NC(=O)C2CC2)cc1 | -3 | 61* | 67* | 0 | 50 | 0 | 76* | 75* | 94* | 88* | 83*
C/C(=N/OCc1ccc(Br)cc1)c1ccccn1 | 31 | 82* | -6 | 2 | 91* | -2 | 4 | 88* | 100* | 75* | 49
N#Cc1c(N2CCCC2)nsc1-c1ccccc1 | -24 | 42 | 60* | -10 | 20 | 11 | 30 | 34 | 25 | 44 | 52*
O=S(=O)([N-]c1nc2ccccc2nc1-[n+]1ccc(CCCc2ccccc2)cc1)c1cccs1 | 18 | -11 | -9 | -43 | -6 | 2 | · | · | · | · | ·
O=C(Nc1ccc2c(c1)CCC2)c1ccccc1 | 4 | 82* | 84* | 2 | 88* | 15 | 90* | 89* | 98* | 88* | 87*
COc1ccc(-c2cc3nc(C)n(N)c(=O)c3s2)cc1 | -432 | 97* | 99* | -2 | 100* | 85* | 99* | 100* | 103* | 98* | 99*
Cc1ccc2nc(-c3ccc(NC(=O)CSCC(=O)O)cc3)sc2c1 | -413 | 65* | 82* | -5 | 32 | 0 | -6 | 66* | 88* | 55* | 68*
SMILES | SENP8 block-1 | SENP8 block-2 | SENP6 block | SENP1 inh | SENP7 block | HSP90 inh | SENP8 confirm | SENP6 conf | SENP7 conf | Casp3 SENP sel | Luc interf
CSc1nc(N)nc2c1ncn2CC(=O)N[C@H](C)c1cccc2ccccc12 | -81 | -1 | -7 | 2 | 5 | · | · | · | · | · | ·
Cc1cc(=O)[nH]c(SCCOc2ccc(OC(C)C)cc2)n1 | 7 | 91* | 94* | -2 | 89* | 15 | 91* | 95* | 100* | 95* | 58*
COc1cccc(CNc2nc3cc(-c4ccccc4)sc3c(=O)n2C)c1 | -125 | · | · | 1 | · | · | · | · | · | · | ·
Cc1ccc(/C=C2\Sc3ccccc3C2=O)s1 | -224 | 89* | 94* | -67 | 96* | -2 | 16 | 86* | 94* | 67* | 65*
CC(C)(C)C(=O)Nc1ccc(-c2nc3ccccc3c(=O)o2)cc1 | -15 | -1 | 62* | 0 | 68* | -2 | 4 | 6 | 12 | 13 | 6
O=C(c1cc(-c2ccc3c(c2)OCO3)on1)N1CCOCC1 | -3 | 32 | 67* | 1 | 57* | 15 | 58* | 52* | 84* | 82* | 54*
COc1ccc(NC(=O)Nc2ccc(F)cc2F)cc1 | 6 | 59* | 74* | 1 | 80* | 5 | 58* | 71* | 93* | 80* | 26
COCOc1ccc(-c2cc(=O)c3c(OCOC)cc(OCOC)cc3o2)cc1 | -105 | -2 | -6 | -1 | -9 | · | · | · | · | · | ·

Screens: PubChem BioAssay, several laboratories
